In test [1] the test system is HeLa. In words: Cell cycle arrest in human HeLa cells assessed as accumulation at G0/G1 phase at 10 uM after 24 hrs by propidium iodide staining based flow cytometry (reference value: 52%). Format: functional.
For test [2], the target named is Toll-like receptor 3 (Homo sapiens) (UniProt O15455). Put plainly: Agonist activity at human TLR3 expressed in HEK293 cells assessed as induction of NF-kB activation-mediated SEAP production at 25 uM after 24 hrs by HTS assay relative to control. The class given is cell-based. Summed up: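 hTLR3 HEK293 SEAP reporter cells seeded at 5 × 10^4 cells/well for 24 h, exposed to 25 μM for 24 h. Supernatant SEAP detected with QUANTI-Blue (1 h, 37 °C, OD 620 nm). Activation normalized to untreated cells and expressed as fold change.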
Toll-like receptor 3 (Homo sapiens), sequence (O15455 whole entry): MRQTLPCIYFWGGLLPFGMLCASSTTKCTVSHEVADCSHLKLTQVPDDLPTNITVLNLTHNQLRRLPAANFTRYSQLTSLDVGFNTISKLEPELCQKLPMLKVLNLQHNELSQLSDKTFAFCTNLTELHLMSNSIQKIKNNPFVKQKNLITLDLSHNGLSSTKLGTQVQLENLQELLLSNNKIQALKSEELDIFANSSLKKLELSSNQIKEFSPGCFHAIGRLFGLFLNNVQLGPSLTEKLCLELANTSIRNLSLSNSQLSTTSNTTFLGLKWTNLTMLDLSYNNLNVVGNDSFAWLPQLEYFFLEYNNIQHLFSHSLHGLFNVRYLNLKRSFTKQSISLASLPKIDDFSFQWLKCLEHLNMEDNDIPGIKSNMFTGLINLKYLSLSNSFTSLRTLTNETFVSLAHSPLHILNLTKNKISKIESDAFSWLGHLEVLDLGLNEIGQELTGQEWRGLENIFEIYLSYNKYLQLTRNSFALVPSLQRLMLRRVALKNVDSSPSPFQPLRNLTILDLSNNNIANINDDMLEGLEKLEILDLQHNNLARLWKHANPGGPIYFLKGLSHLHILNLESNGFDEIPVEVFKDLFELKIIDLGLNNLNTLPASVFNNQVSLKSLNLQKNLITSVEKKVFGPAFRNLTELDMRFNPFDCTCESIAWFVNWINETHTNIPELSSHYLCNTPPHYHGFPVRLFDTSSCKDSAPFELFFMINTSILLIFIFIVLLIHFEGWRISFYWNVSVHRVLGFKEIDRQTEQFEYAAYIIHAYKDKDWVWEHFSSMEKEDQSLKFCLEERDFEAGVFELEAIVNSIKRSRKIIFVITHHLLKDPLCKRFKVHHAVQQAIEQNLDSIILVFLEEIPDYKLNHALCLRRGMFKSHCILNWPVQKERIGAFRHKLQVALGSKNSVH

The target of a further test is Toll-like receptor 5 (Homo sapiens, UniProt O60602). Put plainly: Agonist activity at human TLR5 expressed in HEK293 cells assessed as induction of NF-kB activation-mediated SEAP production after 24 hrs by HTS assay. The class given is cell-based. An outline of the steps: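 Stable HEK293 lines expressing a single hTLR plus a SEAP reporter, grown in DMEM/10% FBS with selective antibiotics. Seeded at 5 × 10^4 cells/well for 24 h at 37 °C, then treated 24 h. Supernatant mixed with QUANTI-Blue, 1 h at 37 °C, OD 620 nm. Cognate agonists: Pam3CSK4 (TLR2), poly I:C (TLR3), LPS (TLR4), FLA-BS (TLR5), R848 (TLR7). EC50 as mean ± SD.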
Toll-like receptor 5, sequence (O60602 whole entry): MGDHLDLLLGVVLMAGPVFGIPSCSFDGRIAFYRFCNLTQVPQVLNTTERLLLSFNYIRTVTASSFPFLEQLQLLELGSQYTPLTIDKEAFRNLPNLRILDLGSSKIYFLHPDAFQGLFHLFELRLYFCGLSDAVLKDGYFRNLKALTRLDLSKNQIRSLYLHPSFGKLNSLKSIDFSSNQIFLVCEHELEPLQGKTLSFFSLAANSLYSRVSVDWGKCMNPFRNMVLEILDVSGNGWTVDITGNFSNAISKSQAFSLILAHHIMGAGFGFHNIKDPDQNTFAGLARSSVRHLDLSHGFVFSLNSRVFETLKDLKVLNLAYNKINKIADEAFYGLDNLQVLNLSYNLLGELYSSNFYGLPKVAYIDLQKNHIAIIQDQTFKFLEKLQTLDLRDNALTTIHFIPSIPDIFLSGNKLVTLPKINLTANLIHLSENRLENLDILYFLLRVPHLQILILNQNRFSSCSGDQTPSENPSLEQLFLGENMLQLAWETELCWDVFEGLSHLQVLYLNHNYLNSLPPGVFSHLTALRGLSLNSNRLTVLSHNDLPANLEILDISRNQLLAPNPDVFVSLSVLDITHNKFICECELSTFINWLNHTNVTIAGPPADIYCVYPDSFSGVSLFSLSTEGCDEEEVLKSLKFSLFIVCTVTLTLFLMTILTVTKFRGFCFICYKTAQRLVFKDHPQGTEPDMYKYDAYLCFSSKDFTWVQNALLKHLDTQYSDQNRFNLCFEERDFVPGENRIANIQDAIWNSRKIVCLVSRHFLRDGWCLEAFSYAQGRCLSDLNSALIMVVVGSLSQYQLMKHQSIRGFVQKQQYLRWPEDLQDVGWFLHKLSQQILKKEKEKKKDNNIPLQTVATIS

The target in a further test is T1, Toll-like receptor 8 (Homo sapiens, UniProt Q9NR97).
T1 sequence (Q9NR97 whole entry): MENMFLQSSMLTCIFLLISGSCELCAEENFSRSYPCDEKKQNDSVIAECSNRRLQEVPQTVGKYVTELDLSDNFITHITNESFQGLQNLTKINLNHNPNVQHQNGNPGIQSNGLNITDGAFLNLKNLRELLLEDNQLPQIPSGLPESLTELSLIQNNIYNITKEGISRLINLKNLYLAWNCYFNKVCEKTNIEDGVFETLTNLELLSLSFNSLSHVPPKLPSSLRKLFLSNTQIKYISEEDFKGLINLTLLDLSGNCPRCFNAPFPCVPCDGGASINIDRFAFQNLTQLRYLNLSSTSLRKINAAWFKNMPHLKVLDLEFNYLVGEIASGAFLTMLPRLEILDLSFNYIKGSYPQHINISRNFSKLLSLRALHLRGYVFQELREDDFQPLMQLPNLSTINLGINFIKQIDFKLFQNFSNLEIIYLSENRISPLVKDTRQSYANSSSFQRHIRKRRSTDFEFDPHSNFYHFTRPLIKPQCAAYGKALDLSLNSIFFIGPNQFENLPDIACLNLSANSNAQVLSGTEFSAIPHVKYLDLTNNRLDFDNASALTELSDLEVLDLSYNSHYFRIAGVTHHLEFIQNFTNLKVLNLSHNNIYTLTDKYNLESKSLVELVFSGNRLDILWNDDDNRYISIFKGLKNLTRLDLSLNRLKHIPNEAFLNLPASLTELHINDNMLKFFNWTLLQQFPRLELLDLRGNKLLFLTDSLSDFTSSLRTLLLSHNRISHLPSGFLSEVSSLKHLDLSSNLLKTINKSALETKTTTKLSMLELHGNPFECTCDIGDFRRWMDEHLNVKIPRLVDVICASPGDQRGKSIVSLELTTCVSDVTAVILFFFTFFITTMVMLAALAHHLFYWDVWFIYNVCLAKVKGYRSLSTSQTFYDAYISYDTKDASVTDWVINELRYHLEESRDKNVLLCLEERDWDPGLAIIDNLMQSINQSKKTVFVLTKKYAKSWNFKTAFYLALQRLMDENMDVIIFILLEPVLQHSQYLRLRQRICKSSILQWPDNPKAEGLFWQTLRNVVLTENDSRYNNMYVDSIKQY
In words: Agonist activity at human TLR8 expressed in HEK293 cells assessed as induction of NF-kB activation-mediated SEAP production after 24 hrs by HTS assay. Format: cell-based. Summed up: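 HEK293 cells stably expressing human TLR8 or TLR9 plus an NF-κB-inducible SEAP reporter, seeded at 5 × 10^4 cells/well for 24 h, then treated for 24 h. Supernatant incubated with QUANTI-Blue at 37 °C for 1 h and OD read at 620 nm. Positive controls were R848 (TLR8) and ODN2006 (TLR9). EC50 reported as mean ± SD.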

Test [3] has as its system HeLa. Put plainly: Antiproliferative activity against human HeLa cells after 48 hrs by WST1 assay. The class given is functional, cell-based. An outline of the steps:
(§1)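 Cells seeded at 5 × 10^3/well and left 24 h, then given a concentration series for 24, 48 or 72 h. WST-1 reagent added and incubated at 37 °C for 30 min–2 h until color change; absorbance 450 nm. Growth inhibition = (1 − [sample − background]/[control − background]) × 100. IC50 mean ± SD, three cell preparations.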
A general note: Formazan colour is commonly taken as a measure of viable cells.

Test [4] has as its system HeLa. In words: Antiproliferative activity against human HeLa cells after 72 hrs by WST1 assay. Format: functional, cell-based. Summed up: as §1
The test system of test [5] is HeLa. In words: Cell cycle arrest in human HeLa cells assessed as accumulation at S phase at 30 uM after 24 hrs by propidium iodide staining based flow cytometry (reference value: 31%). Format: functional.

Data on one molecule can be found in ChEMBL document CHEMBL4014338, “Discovery of Small Molecules as Multi-Toll-like Receptor Agonists with Proinflammatory and Anticancer Activities” (J Med Chem, 2017).

For orientation: EC50 means the concentration giving half of the maximal effect. By IC50 is commonly meant the concentration that gives 50% inhibition. A high value points to weaker potency.

Where only a bound is given, the exact number is not on record here.

As to `O=[N+]([O-])c1ccc(COc2cc3c(cc2OCc2ccc([N+](=O)[O-])cc2)OC2(C=C3)CCOCC2)cc1`, the Activity in the test with HeLa [1] was 46%; in the test with HeLa [3] it was “Dose-dependent effect”; in the test on HeLa [4], “Dose-dependent effect”; with HeLa [5], 39%. Moreover, the fold change (FC) in test [2] is 13.9. The EC50 at Toll-like receptor 5 was more than 100 µM; at Toll-like receptor 8 it was 13.4 µM. Besides, the values for the IC50 with HeLa [3] and in the test with HeLa [4] were 15.8 µM and 2.71 µM, respectively.
